Measurements as given in ChEMBL document CHEMBL1127799, “Derivatives of a novel cyclopeptolide. 1. Synthesis, antifungal activity, and structure-activity relationships” (1994).
Values after ≈ are worked out from the molar mass of the structure shown.

Legend:
Format in all cases: functional
Candida albicans [1] = assay: Tested for minimum subinhibitory concentration against Candida albicans 4 (Candida albicans) at pH 4.5.
How it was run: (§1)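 Malt extract broth microdilution at initial pH 4.5, 1×10^3 CFU/0.2 mL well, final compound 0.05–100 μg/mL diluted from DMSO/Tween 80 stocks. Incubation was 48 h at 30 °C with macroscopic reading. MSIC was the lowest concentration causing visible growth inhibition in at least two of three triplicates.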

Candida albicans [2] = assay: Tested for minimum subinhibitory concentration against Candida albicans 88 (Candida albicans) at pH 4.5.; how it was run: as §1
Candida albicans [3] = assay: Tested for minimum subinhibitory concentration against Candida albicans 88 (Candida albicans) at pH 6.5.
How it was run: (§2)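 Malt extract broth microdilution, initial pH 6.5, inoculum 1×10^3 CFU per 0.2 mL well. Compound diluted from 0.08% stock (5% DMSO/0.2% Tween 80) to final 0.05–100 μg/mL. Macroscopic reading after 48 h, 30 °C. MSIC = lowest concentration giving visible growth inhibition in at least two of three triplicates. Vehicle-only negative controls.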

Candida albicans [4] = assay: Tested for minimum subinhibitory concentration against Candida albicans 9 (Candida albicans) at pH 4.5.; how it was run: as §1
Candida albicans [5] = assay: Tested for minimum subinhibitory concentration against Candida albicans 9 (Candida albicans) at pH 6.5.; how it was run: as §2
Candida albicans [6] = assay: Tested for minimum subinhibitory concentration against Candida albicans 90 (Candida albicans) at pH 4.5.; how it was run: as §1
Candida albicans [7] = assay: Tested for minimum subinhibitory concentration against Candida albicans 26 (Candida albicans) at pH 6.5.; how it was run: as §2
Candida albicans [8] = assay: Tested for minimum subinhibitory concentration against Candida albicans 3 (Candida albicans) at pH 4.5.; how it was run: as §1
Candida albicans [9] = assay: Tested for minimum inhibitory concentration against Candida albicans 124 (Candida albicans) at pH 4.5.
How it was run: (§3)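 Broth microdilution in malt extract broth, initial pH 4.5 or 6.5, with 1×10^3 CFU per 0.2 mL well of thawed stored cultures. Compound stocks were made in 5% DMSO/0.2% Tween 80 and diluted to final 0.05–100 μg/mL. Plates were incubated 48 h at 30 °C and read macroscopically. MIC was the lowest concentration with no detectable growth. Vehicle-only wells served as controls.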

Candida albicans [10] = assay: Tested for minimum inhibitory concentration against Candida albicans 26 (Candida albicans) at pH 6.5.
How it was run: (§4)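 Broth microdilution in malt extract broth, initial pH 6.5, 1×10^3 CFU per 0.2 mL well, from liquid-nitrogen-stored Sabouraud cultures. Compound from 0.08% stock in 5% DMSO/0.2% Tween 80, final 0.05–100 μg/mL. Visual reading after 48 h at 30 °C. MIC = lowest concentration with no detectable growth. Vehicle-only negative controls.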

Candida albicans [11] = assay: Tested for minimum inhibitory concentration against Candida albicans 3 (Candida albicans) at pH 4.5.; how it was run: as §3
Candida albicans [12] = assay: Tested for minimum inhibitory concentration against Candida albicans 88 (Candida albicans) at pH 4.5.; how it was run: as §3
Candida albicans [13] = assay: Tested for minimum inhibitory concentration against Candida albicans 88 (Candida albicans) at pH 6.5.; how it was run: as §4
Candida albicans [14] = assay: Tested for minimum inhibitory concentration against Candida albicans 9 (Candida albicans) at pH 6.5.; how it was run: as §4
Candida albicans [15] = assay: Tested for minimum inhibitory concentration against Candida albicans 90 (Candida albicans) at pH 6.5.; how it was run: as §4
Candida albicans [16] = assay: Tested for minimum inhibitory concentration against Candida albicans 124 (Candida albicans) at pH of 6.5.; how it was run: as §3
[17] = test system: Meyerozyma guilliermondii; assay: Tested for minimum inhibitory concentration against Candida guilliermondii 80 (C.g) at pH of 6.5.; how it was run: as §3
[18] = test system: Meyerozyma guilliermondii; assay: Tested for minimum subinhibitory concentration against Candida guilliermondii 80 (C.g) at pH 6.5.; how it was run: as §2
Candida albicans [19] = assay: Tested for minimum subinhibitory concentration against Candida albicans 124 (Candida albicans) at pH 4.5.; how it was run: as §1
Pichia kudriavzevii [20] = assay: Tested for minimum inhibitory concentration against Candida krusei 132 (C.k) at pH of 6.5.; how it was run: as §3
Pichia kudriavzevii [21] = assay: Tested for minimum subinhibitory concentration against Candida krusei 132 (C.k) at pH 6.5.; how it was run: as §2
Candida tropicalis [22] = assay: Tested for minimum inhibitory concentration against Candida tropicalis 43 (C.t) at pH of 4.5.; how it was run: as §3
Candida tropicalis [23] = assay: Tested for minimum inhibitory concentration against Candida tropicalis 43 (C.t) at pH of 6.5.; how it was run: as §3
Candida tropicalis [24] = assay: Tested for minimum subinhibitory concentration against Candida tropicalis 43 (C.t) at pH 4.5.; how it was run: as §1
Candida tropicalis [25] = assay: Tested for minimum subinhibitory concentration against Candida tropicalis 43 (C.t) at pH 6.5.; how it was run: as §2
Mus musculus [26] = assay: Tested for efficacy of compound in experimental vaginal candidosis (mouse) after intraperitoneal treatment at dosage of 4 x50 mg kg e-1
How it was run: (§5)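 Female NMRI mice (18–20 g; 10 per group) were hormonally conditioned and infected intravaginally with 3.5×10^4 CFU C. albicans no. 124 in 50 μL Sabouraud's glucose broth. Four doses were given by gavage or ip, at 2 h before and 2, 18 and 24 h after infection. One day after the last dose, vaginal swabs were plated on Sabouraud agar with streptomycin (0.1 mg/mL) for 48 h at 37 °C. Failed reisolation counted as cure.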

Mus musculus [27] = species on record: Mus musculus; assay: Tested for efficacy of compound in experimental vaginal candidosis (mouse) after oral treatment at dosage of 4 x300 mg kg e-1; how it was run: as §5
Mus musculus [28] = species on record: Mus musculus; assay: Tested for efficacy of compound in experimental systemic candidosis (mouse) after oral treatment at dosage of 8 *100 mg kg e-1
How it was run: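 Systemic candidiasis: female NMRI mice (18–20 g), 10 per group, infected by intravenous injection of 10⁶ CFU C. albicans no. 124 via lateral tail vein. Oral dosing twice daily on 4 consecutive days, starting 2 h before inoculation. Efficacy taken as survival rate up to day 9 after infection.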

Rattus norvegicus [29] = assay: Tested for efficacy of compound in experimental vaginal candidosis (rat) after intraperitoneal treatment at dosage of 2x 50 mg kg e-1
How it was run: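 Female Wistar rats (~150 g; 10 per group) were hormonally conditioned and infected intravaginally with 3.5×10^4 CFU C. albicans no. 124 in 50 μL broth. Intraperitoneal dosing was given twice, 2 h before and 18 h after infection. Swabs taken one day after the last dose were plated on streptomycin Sabouraud agar (48 h, 37 °C). Cure meant failed reisolation.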

Rattus norvegicus [30] = species on record: Rattus norvegicus; assay: Tested for efficacy of compound in experimental vaginal candidosis (rat) after oral treatment at dosage of 2x 150 mg kg e-1
How it was run: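 Hormonally conditioned female Wistar rats (~150 g), 10 per group, given intravaginal C. albicans no. 124, 3.5×10^4 CFU in 50 μL Sabouraud's glucose broth. Oral dosing twice, 2 h before and 18 h after infection. Vaginal swabs plated on Sabouraud's glucose agar with streptomycin (0.1 mg/mL), 48 h at 37 °C. Cured when C. albicans not reisolated.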

Candida tropicalis [31] = assay: Tested for minimum inhibitory concentration against Candida tropicalis (C.t) at pH 4.5.; how it was run: as §3
Pichia kudriavzevii [32] = assay: Tested for minimum subinhibitory concentration against Candida krusei 132 (C.k) at pH 4.5.; how it was run: as §1

CC[C@@H](C)[C@H]1C(=O)NCC(=O)N(C)[C@@H](C(C)C)C(=O)N[C@@H](Cc2ccc(OC)cc2)C(=O)O[C@H](C)C(=O)N2CCCC[C@H]2C(=O)N(C)[C@@H](C(C)C)C(=O)N[C@@H](C(C)C)C(=O)N(C)[C@@H](CC(=O)O)C(=O)N(C)[C@@H]([C@@H](C)CC)C(=O)N1C
MSIC (Candida albicans [1]): 0.78 µg/mL | MSIC (Candida albicans [2]): 0.78 µg/mL | MSIC (Candida albicans [3]): 3.12 µg/mL | MSIC (Candida albicans [4]): 0.78 µg/mL | MSIC (Candida albicans [5]): 12.5 µg/mL | MSIC (Candida albicans [6]): 0.78 µg/mL | MSIC (Candida albicans [7]): 6.25 µg/mL | MSIC (Candida albicans [8]): 0.78 µg/mL | MIC (Candida albicans [9]): 1.56 µg/mL (≈ 1.38 µM) | MIC (Candida albicans [10]): > 100 µg/mL | MIC (Candida albicans [11]): 6.25 µg/mL (≈ 5.55 µM) | MIC (Candida albicans [12]): 12.5 µg/mL (≈ 11.1 µM) | MIC (Candida albicans [13]): 100 µg/mL (≈ 88.8 µM) | MIC (Candida albicans [14]): > 100 µg/mL | MIC (Candida albicans [15]): 100 µg/mL (≈ 88.8 µM) | MIC (Candida albicans [16]): 50 µg/mL (≈ 44.4 µM) | MIC [17]: > 100 µg/mL | MSIC [18]: 12.5 µg/mL | MSIC (Candida albicans [19]): 0.4 µg/mL | MIC (Pichia kudriavzevii [20]): > 100 µg/mL | MSIC (Pichia kudriavzevii [21]): 3.12 µg/mL | MIC (Candida tropicalis [22]): 1.56 µg/mL (≈ 1.38 µM) | MIC (Candida tropicalis [23]): 100 µg/mL (≈ 88.8 µM) | MSIC (Candida tropicalis [24]): 0.8 µg/mL | MSIC (Candida tropicalis [25]): 6.25 µg/mL | Efficacy (Mus musculus [26]): 7% | Efficacy (Mus musculus [27]): 64% | Efficacy (Mus musculus [28]): 40% | Efficacy (Rattus norvegicus [29]): 0% | Efficacy (Rattus norvegicus [30]): 0% | MIC (Candida tropicalis [31]): 1.56 µg/mL (≈ 1.38 µM) | MSIC (Pichia kudriavzevii [32]): 1.56 µg/mL
